Experimental data from ChEMBL document CHEMBL4477169, “Vestitol Isolated from Brazilian Red Propolis Inhibits Neutrophils Migration in the Inflammatory Process: Elucidation of the Mechanism of Action” (J Nat Prod, 2016).
Active and inactive are the calls of the source. The calls are words filed in the database; no cut-off is given here.

Columns and labels:
Neutrophil [1] = assay: Reduction of calcium influx in CXCL2/MIP2-induced mouse bone marrow neutrophils at 10 uM measured after 30 mins by Fluo 3-AM dye-based analysis; format: functional, cell-based
Outline: (§1)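 Bone marrow neutrophils (1 × 10^6/mL) loaded with Fluo 3-AM for 40 min at 37 °C, 5% CO2, then incubated 30 min with 10 μM. Plated at 2 × 10^5 cells/well. CXCL2/MIP-2 (30 ng/mL) or LTB4 added automatically in a FlexStation 3 microplate reader and calcium influx fluorescence recorded.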

Mus musculus [2] = assay: Antiinflammatory activity in C57BL/6 mouse assessed as reduction in CXCL2/MIP-2 release in peritoneal cavity at 10 mg/kg, sc dosed 30 mins prior mBSA challenge measured after 3 hrs post mBSA challenge by ELISA; format: functional, organism-based
Outline: (§2)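 Male SPF C57BL/6 mice (20−22 g) given sc vehicle or test agent 30 min before ip LPS (300 ng/cavity, in saline) or mBSA (30 μg/cavity) in mBSA-immunized mice. Peritoneal fluid collected after 1.5 or 3 h. TNF-α, IL-1β, CXCL1/KC and CXCL2/MIP-2 measured by ELISA, expressed as pg/mL. Mean ± SEM, n = 4−5, Tukey's test.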

Mus musculus [3] = assay: Antiinflammatory activity in C57BL/6 mouse assessed as reduction in LPS-induced leukocyte rolling in mesenteric venules at 10 mg/kg, dosed 30 mins prior LPS-challenge measured by intravital microscopy
Mus musculus [4] = assay: Antiinflammatory activity in C57BL/6 mouse assessed as reduction in mBSA-induced neutrophil migration in peritoneal activity at 1 to 10 mg/kg, sc dosed 21 days after immunization 15 mins prior to mBSA challenge measured after 6 hrs post mBSA challenge using Neubauer chamber by cell counting method
Neutrophil [5] = assay: Reduction of calcium influx in LTB4-induced mouse bone marrow neutrophils at 10 uM measured after 30 mins by Fluo 3-AM dye-based analysis; format: functional, cell-based; outline: as §1
[6] = Induction of apoptosis in mouse bone marrow macrophages assessed as viable cells at 10 uM measured after 4 hrs by Annexin V-FITC/propidium iodide staining-based flow cytometry (reference value: 92 %); format: cell-based, BMDM; settings: read-out: Activity
Neutrophil [7] = assay: Induction of apoptosis in mouse bone marrow neutrophils assessed as necrotic cells at 10 uM measured after 4 hrs by Annexin V-FITC/propidium iodide staining-based flow cytometry (reference value: 0.898 %); format: cell-based
Neutrophil [8] = assay: Induction of apoptosis in mouse bone marrow neutrophils assessed as early apoptotic cells at 10 uM measured after 4 hrs by Annexin V-FITC/propidium iodide staining-based flow cytometry (reference value: 3.49 %); format: cell-based
Mus musculus [9] = assay: Antiinflammatory activity in C57BL/6 mouse assessed as reduction in IL1-beta release in peritoneal cavity at 10 mg/kg, sc dosed 30 mins prior mBSA challenge measured after 3 hrs post mBSA challenge by ELISA
Neutrophil [10] = assay: Reduction in CXCL2/MIP2-induced chemotaxis in mouse bone marrow neutrophils at 3 and 10 uM pre-treated for 30 mins prior CXCL2/MIP2-challenge measured after 60 mins using Boyden's chamber by chemotaxis assay; format: functional, cell-based
Outline: (§3)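 Percoll-isolated bone marrow neutrophils (1 × 10^6 cells/mL) pre-incubated 30 min at 37 °C, 5% CO2 (1, 3 or 10 μM). Boyden chamber with 5-μm membrane; CXCL2/MIP-2 30 ng/mL or LTB4 in 0.01% RPMI-BSA as chemoattractant, RPMI-BSA as negative control. Migration 60 min. Panotic-stained cells averaged over 5 fields at 1000×; triplicate, n = 3−4.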

Mus musculus [11] = assay: Antiinflammatory activity in C57BL/6 mouse assessed as reduction in LPS-induced neutrophil migration in peritoneal activity at 1 to 10 mg/kg, sc dosed 30 mins prior LPS challenge measured after 6 hrs post LPS challenge using Neubauer chamber by optical microscopic analysis; format: functional, organism-based
Outline: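 Male SPF C57BL/6 mice (20−22 g) dosed sc (1, 3 or 10 mg/kg) 30 min before ip LPS (300 ng/cavity). Killed at 6 h; cavity washed with 3 mL PBS/1 mM EDTA. Total cells counted in a Neubauer chamber; differential count of 100 cells on Panotic-stained cytospins at 1000×. Neutrophils per cavity, mean ± SEM, n = 4−5.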

BMDM [12] = assay: Antiinflammatory activity in LPS-stimulated mouse bone marrow macrophages assessed as reduction in CXCL2/MIP-2 release at 1 to 10 uM pre-incubated for 30 mins prior LPS challenge measured after 4 hrs by ELISA; format: functional, cell-based
Outline: (§4)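 Femur/tibia bone marrow cells differentiated 7 days at 37 °C, 5% CO2 in RPMI with 10% FBS, penicillin, L-glutamine and 20% L929 supernatant. Macrophages seeded at 2 × 10^5/well and adhered 2 h. Pre-treated 30 min (1, 3 or 10 μM), then LPS 10 ng/mL for 4 h. Supernatant CXCL1/KC and CXCL2/MIP-2 measured by ELISA (pg/mL).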

[13] = Induction of apoptosis in mouse bone marrow macrophages assessed as late apoptotic cells at 10 uM measured after 4 hrs by Annexin V-FITC/propidium iodide staining-based flow cytometry (reference value: 2.29 %); format: cell-based; settings: bmdm
Mus musculus [14] = species on record: Mus musculus; assay: Reduction in LTB4-induced chemotaxis in mouse bone marrow neutrophils at 3 and 10 uM pre-treated for 30 mins prior LTB4-challenge measured after 60 mins using Boyden's chamber by chemotaxis assay; format: functional; outline: as §3
Mus musculus [15] = assay: Antiinflammatory activity in C57BL/6 mouse assessed as reduction in LPS-induced leukocyte adhesion in mesenteric venules at 10 mg/kg, sc dosed 30 mins prior LPS-challenge measured after 2 to 4 hrs post LPS challenge by intravital microscopy; format: functional, organism-based
Outline: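 Mice dosed sc 30 min before ip LPS (300 ng/cavity). Animals anesthetized 2 or 4 h after the stimulus and mesentery exposed on a 37 °C thermostatted plate. Post-capillary venules of 10−18 μm diameter imaged. Rolling leukocytes counted over 10 min; cells stationary >30 s scored adherent. Five fields per animal. Mean ± SEM, n = 4−5.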

BMDM [16] = assay: Antiinflammatory activity in LPS-stimulated mouse bone marrow macrophages assessed as reduction in CXCL1/KC release at 1 to 10 uM pre-incubated for 30 mins prior LPS challenge measured after 4 hrs by ELISA; format: functional, cell-based; outline: as §4
Mus musculus [17] = assay: Antiinflammatory activity in specific-pathogen free C57BL/6 mouse assessed as reduction in LPS-induced neutrophil migration in peritoneal activity at 10 mg/kg, sc dosed 15 mins prior LPS challenge measured after 6 hrs post LPS challenge by optical microscopic analysis; format: functional, organism-based
Outline: (§5)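 Wild-type C57BL/6 or iNOS−/− male mice dosed sc (10 mg/kg), then ip LPS (300 ng/cavity) 15 min later. Killed at 6 h; peritoneal cavity washed. Total and differential cell counts done. Mean ± SEM, n = 4−5, Tukey's test.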

Mus musculus [18] = assay: Antiinflammatory activity in iNOS-/- mouse assessed as reduction in LPS-induced neutrophil migration in peritoneal activity at 10 mg/kg, sc dosed 15 mins prior LPS challenge measured after 6 hrs post LPS challenge by optical microscopic analysis; format: functional, organism-based; outline: as §5
[19] = Induction of apoptosis in mouse bone marrow neutrophils assessed as viable cells at 10 uM measured after 4 hrs by Annexin V-FITC/propidium iodide staining-based flow cytometry (reference value: 90.8 %); format: cell-based, Neutrophil; settings: read-out: Activity
Mus musculus [20] = assay: Antiinflammatory activity in C57BL/6 mouse assessed as reduction in TNFalpha release in peritoneal cavity at 10 mg/kg, sc dosed 30 mins prior LPS challenge measured after 1.5 hrs post LPS challenge by ELISA
[21] = Induction of apoptosis in mouse bone marrow macrophages assessed as early apoptotic cells at 10 uM measured after 4 hrs by Annexin V-FITC/propidium iodide staining-based flow cytometry (reference value: 5.03 %); format: cell-based; settings: bmdm
Mus musculus [22] = assay: Antiinflammatory activity in C57BL/6 mouse assessed as reduction in CXCL1/KC release in peritoneal cavity at 10 mg/kg, sc dosed 30 mins prior mBSA challenge measured after 3 hrs post mBSA challenge by ELISA; format: functional, organism-based; outline: as §2
Mus musculus [23] = assay: Antiinflammatory activity in C57BL/6 mouse assessed as reduction in CXCL1/KC release in peritoneal cavity at 10 mg/kg, sc dosed 30 mins prior LPS challenge measured after 3 hrs post LPS challenge by ELISA; format: functional, organism-based; outline: as §2
Mus musculus [24] = assay: Antiinflammatory activity in C57BL/6 mouse assessed as reduction in CXCL2/MIP-2 release in peritoneal cavity at 10 mg/kg, sc dosed 30 mins prior LPS challenge measured after 3 hrs post LPS challenge by ELISA; format: functional, organism-based; outline: as §2
[25] = Induction of apoptosis in mouse bone marrow macrophages assessed as necrotic cells at 10 uM measured after 4 hrs by Annexin V-FITC/propidium iodide staining-based flow cytometry (reference value: 0.69 %); format: cell-based; settings: bmdm
Neutrophil [26] = assay: Effect on CXCR2 expression in mouse bone marrow neutrophils at 10 uM measured after 1.5 hrs by flow cytometric analysis; format: functional, cell-based
Outline: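 Percoll-isolated (72%/65%) bone marrow neutrophils (1 × 10^6 cells/mL, ~95% pure) incubated 1.5 h with 10 μM. Stained 20 min at 4 °C with APC-anti-Ly6G (1:200) and PE-anti-CXCR2 (1:50). Fixed in PBS/2% formaldehyde; two-color flow cytometry. Mean ± SEM, n = 3−4.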

Neutrophil [27] = assay: Induction of apoptosis in mouse bone marrow neutrophils assessed as late apoptotic cells at 10 uM measured after 4 hrs by Annexin V-FITC/propidium iodide staining-based flow cytometry (reference value: 4.8 %); format: cell-based

COc1ccc([C@H]2COc3cc(O)ccc3C2)c(O)c1
Activity (Neutrophil [1]): Active
Activity (Mus musculus [2]): Active
Activity (Mus musculus [3]): Active
Activity (Mus musculus [4]): Active
Activity (Neutrophil [5]): Active
viability at 4 h, 10 µM [6]: 89%
Activity (Neutrophil [7]): 0.546%
Activity (Neutrophil [8]): 2.93%
Activity (Mus musculus [9]): inactive
Activity (Neutrophil [10]): Active
Activity (Mus musculus [11]): Active
Activity (BMDM [12]): Active
Activity [13]: 3.35%
Activity (Mus musculus [14]): Active
Activity (Mus musculus [15]): Active
Activity (BMDM [16]): Active
Activity (Mus musculus [17]): Active
Activity (Mus musculus [18]): Active
viability at 4 h, 10 µM [19]: 93.8%
Activity (Mus musculus [20]): inactive
Activity [21]: 6.62%
Activity (Mus musculus [22]): Active
Activity (Mus musculus [23]): Active
Activity (Mus musculus [24]): Active
Activity [25]: 1.03%
Activity (Neutrophil [26]): inactive
Activity (Neutrophil [27]): 2.72%
